Data as given in publication PMC4561207 (Child's nervous system : ChNS : official journal of the …, 2015).

Test: Adverse events regardless of attribution
Assay type: in vivo, human
Procedure, shortened: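 Children with recurrent/refractory CNS tumours took oral drug once daily, continuously, in 28-day cycles. Dosing was stratified by EIACD use, with start/escalation levels 20–40 mg/m² (no EIACD) or 15–32 mg/m² (EIACD). Monitoring included weekly exam, serum chemistries, CBC and urine protein for 8 weeks, and TSH before each cycle. Events other than hypertension were graded by CTCAE v3, later v4.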

COc1cc2c(Oc3ccc4[nH]c(C)cc4c3F)ncnc2cc1OCCCN1CCCC1 [cediranib, Cediranib]
3(2): Hypokalemia, events (patients) (grade 3 AE) | Bone pain, events (patients) (total AE)
38(19): Headache, events (patients) (total AE)
59(38): Hypertension, events (patients) (total AE)
5(3): Lymphocyte count decreased, events (patients) (grade 3 AE) | Creatinine increased, events (patients) (total AE) | Dizziness, events (patients) (total AE) | Hematuria, events (patients) (total AE)
26(18): Platelet count decreased, events (patients) (total AE)
25(20): Fatigue, events (patients) (total AE)
9(4): Constipation, events (patients) (total AE)
6(3): Hypercalcemia, events (patients) (total AE)
41(21): Vomiting, events (patients) (total AE)
16(5): Hypernatremia, events (patients) (total AE)
3(1): Flushing, events (patients) (total AE) | Malaise, events (patients) (total AE)
2(1): Hypernatremia, events (patients) (grade 3 AE) | Hypernatremia, events (patients) (grade 4 AE) | Lipase increased, events (patients) (total AE) | Reversible posterior leukoencephalopathy syndrome, events (patients) (total AE)
29(13): Hyponatremia, events (patients) (total AE)
23(18): Hypokalemia, events (patients) (total AE)
21(13): Hypophosphatemia, events (patients) (total AE)
4(3): Alkaline phosphatase increased, events (patients) (total AE) | Hydrocephalus, events (patients) (total AE)
22(16): Hyperglycemia, events (patients) (total AE)
45(23): Aspartate aminotransferase increased, events (patients) (total AE)
23(11): Neutrophil count decreased, events (patients) (total AE)
63(32): Diarrhea, events (patients) (total AE)
40(21): Proteinuria, events (patients) (total AE)
3(3): Diarrhea, events (patients) (grade 3 AE) | Nausea, events (patients) (grade 3 AE) | Palmar-plantar erythrodysesthesia syndrome, events (patients) (grade 3 AE) | Proteinuria, events (patients) (grade 3 AE) | Seizure, events (patients) (grade 3 AE) | Depression, events (patients) (total AE) | Dysphasia, events (patients) (total AE) | Fever, events (patients) (total AE) | Myalgia, events (patients) (total AE) | Non-cardiac chest pain, events (patients) (total AE) | Stomach pain, events (patients) (total AE) | Urinary retention, events (patients) (total AE)
9(7): Hypomagnesemia, events (patients) (total AE) | Pain in extremity, events (patients) (total AE)
25(16): Nausea, events (patients) (total AE)
34(17): Hypoalbuminemia, events (patients) (total AE)
5(4): Back pain, events (patients) (total AE) | Cough, events (patients) (total AE)
18(10): Blood bilirubin increased, events (patients) (total AE)
17(7): Palmar-plantar erythrodysesthesia syndrome, events (patients) (total AE)
31(13): Lymphocyte count decreased, events (patients) (total AE)
15(9): Hypermagnesemia, events (patients) (total AE)
23(14): White blood cell decreased, events (patients) (total AE)
70(30): Alanine aminotransferase increased, events (patients) (total AE)
10(10): Hypertension, events (patients) (grade 3 AE)
8(7): Dehydration, events (patients) (total AE)
4(4): Dehydration, events (patients) (grade 3 AE) | Fatigue, events (patients) (grade 3 AE) | Dyspepsia, events (patients) (total AE) | Hyperkalemia, events (patients) (total AE) | Intracranial hemorrhage, events (patients) (total AE) | Mucositis oral, events (patients) (total AE) | Nervous system disorders - Other, specify, events (patients) (total AE) | Oral pain, events (patients) (total AE) | Pain, events (patients) (total AE) | Peripheral motor neuropathy, events (patients) (total AE)
26(16): Hypocalcemia, events (patients) (total AE)
15(12): Anorexia, events (patients) (total AE)
12(6): Hemoglobin increased, events (patients) (total AE)
1(1): Blurred vision, events (patients) (grade 3 AE) | Capillary leak syndrome, events (patients) (grade 3 AE) | Chest wall pain, events (patients) (grade 3 AE) | Confusion, events (patients) (grade 3 AE) | Enterocolitis, events (patients) (grade 3 AE) | Eye disorders - Other, specify, events (patients) (grade 3 AE) | Hyperkalemia, events (patients) (grade 3 AE) | Hypermagnesemia, events (patients) (grade 3 AE) | Hypertriglyceridemia, events (patients) (grade 3 AE) | Lipase increased, events (patients) (grade 3 AE) | Mucositis oral, events (patients) (grade 3 AE) | Reversible posterior leukoencephalopathy syndrome, events (patients) (grade 3 AE) | Weight loss, events (patients) (grade 3 AE) | White blood cell decreased, events (patients) (grade 3 AE) | Alanine aminotransferase increased, events (patients) (grade 4 AE) | Aspartate aminotransferase increased, events (patients) (grade 4 AE) | Hyponatremia, events (patients) (grade 4 AE) | Hypothyroidism, events (patients) (grade 4 AE) | Lymphocyte count decreased, events (patients) (grade 4 AE) | Nervous system disorders - Other, specify, events (patients) (grade 4 AE) | Papilledema, events (patients) (grade 4 AE) | Seizure, events (patients) (grade 4 AE) | Anal mucositis, events (patients) (total AE) | Anal pain, events (patients) (total AE) | Arthralgia, events (patients) (total AE) | Blurred vision, events (patients) (total AE) | Capillary leak syndrome, events (patients) (total AE) | Cardiac troponin I increased, events (patients) (total AE) | Cholesterol high, events (patients) (total AE) | Chronic kidney disease, events (patients) (total AE) | Dry mouth, events (patients) (total AE) | Dry skin, events (patients) (total AE) | Edema face, events (patients) (total AE) | Enterocolitis, events (patients) (total AE) | GGT increased, events (patients) (total AE) | Hoarseness, events (patients) (total AE) | Hypertriglyceridemia, events (patients) (total AE) | Hypoxia, events (patients) (total AE) | INR increased, events (patients) (total AE) | Joint effusion, events (patients) (total AE) | Leukoencephalopathy, events (patients) (total AE) | Papilledema, events (patients) (total AE) | Pericardial effusion, events (patients) (total AE) | Pleural effusion, events (patients) (total AE) | Rectal pain, events (patients) (total AE) | Renal and urinary disorders - Other, specify, events (patients) (total AE) | Serum amylase increased, events (patients) (total AE)
21(15): Hypothyroidism, events (patients) (total AE)
11(11): Abdominal pain, events (patients) (total AE)
5(5): Hyponatremia, events (patients) (grade 3 AE) | Weight loss, events (patients) (total AE)
7(5): Headache, events (patients) (grade 3 AE) | Acidosis, events (patients) (total AE)
2(2): Anemia, events (patients) (grade 3 AE) | Aspartate aminotransferase increased, events (patients) (grade 3 AE) | Depressed level of consciousness, events (patients) (grade 3 AE) | Dysphasia, events (patients) (grade 3 AE) | Hydrocephalus, events (patients) (grade 3 AE) | Neutrophil count decreased, events (patients) (grade 3 AE) | Oral pain, events (patients) (grade 3 AE) | Peripheral motor neuropathy, events (patients) (grade 3 AE) | Vomiting, events (patients) (grade 3 AE) | Chest wall pain, events (patients) (total AE) | Confusion, events (patients) (total AE) | Depressed level of consciousness, events (patients) (total AE) | Edema limbs, events (patients) (total AE) | Endocrine disorders - Other, specify, events (patients) (total AE) | Eye disorders - Other, specify, events (patients) (total AE) | Fecal incontinence, events (patients) (total AE) | Gastritis, events (patients) (total AE) | Gastrointestinal disorders - Other, specify, events (patients) (total AE) | Hyperthyroidism, events (patients) (total AE) | Investigations - Other, specify, events (patients) (total AE) | Rash acneiform, events (patients) (total AE) | Respiratory, thoracic and mediastinal disorders - Other, specify, events (patients) (total AE) | Skin and subcutaneous tissue disorders - Other, specify, events (patients) (total AE) | Skin ulceration, events (patients) (total AE) | Urinary frequency, events (patients) (total AE) | Vascular disorders - Other, specify, events (patients) (total AE) | Voice alteration, events (patients) (total AE)
7(6): Anemia, events (patients) (total AE) | Seizure, events (patients) (total AE)
6(5): Epistaxis, events (patients) (total AE) | Hypoglycemia, events (patients) (total AE) | Rash maculo-papular, events (patients) (total AE)
